In ChEMBL document CHEMBL5331120, “Stapled β-Hairpin Antimicrobial Peptides with Improved Stability and Activity against Drug-Resistant Gram-Negative Bacteria” (J Med Chem, 2023):
≈ marks a conversion by molar mass, not a printed value. Calls of active or inactive are those of the source. No cut-off for these calls is given here.

Legend:
Staphylococcus aureus = experiment: Antimicrobial activity against Staphylococcus aureus ATCC 29737 assessed as inhibition of bacterial growth incubated for 18 hrs by broth microdilution method; format: functional, organism-based
How it was run: (§1)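 Standard broth microdilution in MHB. Overnight culture (37 °C, 120 rpm) adjusted to OD600 0.07 and diluted 1000× to 3 × 10^5 CFU/mL. Peptides serially diluted in triplicate, 18 h at 37 °C with 120 rpm shaking. Growth read as OD600; MIC is the lowest concentration with no visible growth. Colistin served as control for Gram-negatives, vancomycin for S. aureus.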

Pseudomonas aeruginosa = experiment: Antimicrobial activity against Pseudomonas aeruginosa ATCC 9027 assessed as inhibition of bacterial growth incubated for 18 hrs by broth microdilution method; format: functional; how it was run: as §1
Escherichia coli [1] = experiment: Antimicrobial activity against Escherichia coli ATCC 25922 assessed as inhibition of bacterial growth incubated for 18 hrs by broth microdilution method; format: functional; how it was run: as §1
Escherichia coli [2] = experiment: Antimicrobial activity against colistin resistant Escherichia coli clinical isolate R1 harboring mcr-1 gene assessed as inhibition of bacterial growth incubated for 18 hrs by broth microdilution method; format: functional, organism-based
How it was run: (§2)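 Overnight MHB culture (37 °C, 120 rpm) adjusted to OD600 0.07 (~10^8 CFU/mL), then diluted 1000× to 3 × 10^5 CFU/mL. Peptides serially diluted with the bacterial suspension in triplicate, shaken at 37 °C, 120 rpm for 18 h, then OD600 read. MIC is the lowest concentration with no visible growth. Colistin as positive control.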

Escherichia coli [3] = experiment: Antimicrobial activity against colistin/carbapenem resistant Escherichia coli clinical isolate R2 harboring mcr-1 and NDM-1 gene assessed as inhibition of bacterial growth incubated for 18 hrs by broth microdilution method; format: functional, organism-based; how it was run: as §2
Escherichia coli [4] = experiment: Antimicrobial activity against colistin/carbapenem resistant Escherichia coli clinical isolate R3 harboring NDM-7 and OXA-181 gene assessed as inhibition of bacterial growth incubated for 18 hrs by broth microdilution method; format: functional, organism-based
Erythrocyte = experiment: Hemolytic activity in human RBC upto 128 uM incubated for 1 hr by absorbance based analysis; format: toxicity, cell-based
How it was run: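 Washed human RBCs from healthy volunteers at 4% in PBS. Peptide at 4–128 μM, 37 °C for 1 h. Supernatant after 1000g, 10 min spin read at OD540. 1% Triton X-100 gave full lysis; % hemolysis derived and HC50 estimated.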

Escherichia coli [5] = experiment: Antimicrobial activity against Escherichia coli ATCC 25922 assessed as fold increase in MIC compound pretreated for 1 hr with trypsin and measured after 18 hrs by broth microdilution method relative to control; format: functional; conditions: trypsin pretreatment 1 hr; MIC measured after 18 hrs
How it was run: (§3)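 Peptide incubated with trypsin at a 1:2000 trypsin/peptide molar ratio (e.g., 1 mM peptide with 0.5 μM trypsin), 37 °C, 1 h. Reaction stopped at 80 °C for 10 min, then serially diluted against E. coli in MHB broth microdilution. Inoculum 3 × 10^5 CFU/mL, 37 °C, 120 rpm, 18 h, read by OD600, triplicates. Fold change in MIC taken versus untreated control.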

[6] = Stability of compound assessed as trypsin (unknown origin) mediated compound degradation by measuring parent compound remaining measured after 1 hr by RP-HPLC analysis; format: ADME, protein assay; conditions: human, read-out: Stability
How it was run: (§4)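 Peptide with trypsin at a 1:2000 trypsin/peptide molar ratio, 37 °C, sampled at 15, 30, 60 and 90 min. Reaction stopped with an equal volume of 50% acetonitrile/1% TFA. Analysed on C18 RP-HPLC with UV at 220 nm; intact peptide given as % of AUC.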

Escherichia coli [7] = experiment: Antimicrobial activity against colistin resistant Escherichia coli clinical isolate R1 harboring mcr-1 gene assessed as fold reduction in MIC incubated for 18 hrs by broth microdilution method; format: functional
Escherichia coli [8] = experiment: Antimicrobial activity against colistin/carbapenem resistant Escherichia coli clinical isolate R2 harboring mcr-1 and NDM-1 gene assessed as fold reduction in MIC incubated for 18 hrs by broth microdilution method; format: functional
Escherichia coli [9] = experiment: Antimicrobial activity against colistin/carbapenem resistant Escherichia coli clinical isolate R3 harboring NDM-7 and OXA-181 gene assessed as fold reduction in MIC incubated for 18 hrs by broth microdilution method; format: functional
Escherichia coli [10] = experiment: Antimicrobial activity against Escherichia coli ATCC 25922 assessed as inhibition of bacterial growth compound pretreated for 1 hr with trypsin and measured after 18 hrs by broth microdilution method; format: functional, organism-based; how it was run: as §3
Escherichia coli [11] = experiment: Antimicrobial activity against Escherichia coli ATCC 25922 assessed as inhibition of bacterial growth incubated for 18 hrs in presence of 10% fetal bovine serum by broth microdilution method; format: functional, organism-based
How it was run: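 E. coli broth microdilution in MHB containing 10% fetal bovine serum. Inoculum 3 × 10^5 CFU/mL, diluted from an OD600 0.07 suspension. Incubated 18 h at 37 °C with 120 rpm shaking, OD600 read, triplicates. Fold change in MIC calculated against control MIC.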

Trypsin = Trypsin (Homo sapiens, UniProt P07477+P07478+P35030); experiment: Stability of compound assessed as trypsin (unknown origin) mediated compound degradation by measuring parent compound remaining measured after 1.5 hrs by RP-HPLC analysis; format: ADME, protein assay; how it was run: as §4

| Structure (SMILES) | Activity (Staphylococcus aureus) | MIC (Pseudomonas aeruginosa) [µM] | MIC (Escherichia coli [1]) [µM] | Activity (Escherichia coli [2]) | Activity (Escherichia coli [3]) | Activity (Escherichia coli [4]) | Activity (Erythrocyte) | fold change (FC) (Escherichia coli [5]) | remaining at 1 h [6] [%] | Activity (Pseudomonas aeruginosa) | Activity (Escherichia coli [1]) | fold change (FC) (Escherichia coli [7]) | fold change (FC) (Escherichia coli [8]) | fold change (FC) (Escherichia coli [9]) | Activity (Escherichia coli [10]) | Activity (Escherichia coli [11]) | Stability (Trypsin; 1.5 h) | remaining at 1.5 h (Trypsin; trypsin, read-out: Stability) [%] |
| --- | --- | --- | --- | --- | --- | --- | --- | --- | --- | --- | --- | --- | --- | --- | --- | --- | --- | --- |
| CC(C)C[C@@H]1NC(=O)[C@H](CCCCN)NC(=O)CNC(=O)C2CCCN2C(=O)[C@H](CCCCN)NC(=O)[C@H](CC(C)C)NC(=O)[C@H](CCCCN)NC(=O)[C@H](CC(C)C)NC(=O)[C@H](CCCCN)NC(=O)[C@@H](N)CC/C=C/CCC[C@@H](C(=O)O)NC(=O)[C@H](CCCCN)NC(=O)[C@H](CC(C)C)NC(=O)[C@H](CCCCN)NC1=O (single isomer, unassigned) | inactive | 8 (≈ 12.8 µg/mL) | 8 (≈ 12.8 µg/mL) | Active | Active | Active | Non-Toxic | >=2 | < 10 | – | – | – | – | – | – | – | – | – |
| CC(C)C[C@@H]1NC(=O)[C@H](CCCCN)NC(=O)[C@@H]2CC/C=C/CC[C@H](NC(=O)[C@H](CCCCN)NC(=O)[C@H](CC(C)C)NC(=O)[C@H](CCCCN)NC(=O)[C@@H](N)CC/C=C/CC[C@@H](C(=O)O)NC(=O)[C@H](CCCCN)NC1=O)C(=O)N[C@@H](CCCCN)C(=O)N1CCC[C@@H]1C(=O)NCC(=O)N[C@@H](CCCCN)C(=O)N2 | inactive | – | – | – | – | – | Non-Toxic | – | – | inactive | inactive | 2 | 2 | 2 | Active | Active | – | – |
| CC(C)C[C@@H]1NC(=O)[C@H](CCCCN)NC(=O)[C@@H]2CCC/C=C\CC[C@H](NC(=O)[C@H](CCCCN)NC(=O)[C@H](CC(C)C)NC(=O)[C@H](CCCCN)NC(=O)[C@@H](N)CC/C=C/CCC[C@@H](C(=O)O)NC(=O)[C@H](CCCCN)NC1=O)C(=O)N[C@@H](CCCCN)C(=O)N1CCC[C@@H]1C(=O)NCC(=O)N[C@@H](CCCCN)C(=O)N2 | inactive | – | – | – | – | – | Non-Toxic | – | – | inactive | inactive | 2 | 2 | 2 | Active | Active | – | – |
| CC(C)C[C@@H]1NC(=O)[C@H](CCCCN)NC(=O)CNC(=O)[C@H]2CCCN2C(=O)[C@H](CCCCN)NC(=O)[C@H](CC(C)C)NC(=O)[C@H](CCCCN)NC(=O)[C@@H]2CC/C=C\CC[C@H](NC(=O)[C@H](CCCCN)NC1=O)C(=O)N[C@@H](CCCCN)C(=O)N[C@H](C(=O)O)CC/C=C\CC[C@H](N)C(=O)N[C@@H](CCCCN)C(=O)N2 | inactive | – | – | – | – | – | Non-Toxic | – | – | inactive | inactive | – | – | – | Active | Active | – | – |
| CC(C)C[C@H](NC(=O)[C@H](CCCCN)NC(=O)[C@@H]1CCC/C=C/CC[C@H](NC(=O)[C@H](CCCCN)NC(=O)[C@@H](N)CC(C)C)C(=O)N[C@@H](CCCCN)C(=O)N[C@@H](CC(C)C)C(=O)N[C@@H](CCCCN)C(=O)N2CCCC2C(=O)NCC(=O)N[C@@H](CCCCN)C(=O)N[C@@H](CC(C)C)C(=O)N[C@@H](CCCCN)C(=O)N1)C(=O)O (single isomer, unassigned) | inactive | 8 (≈ 12.8 µg/mL) | 8 (≈ 12.8 µg/mL) | – | – | – | Non-Toxic | >=2 | < 10 | – | – | – | – | – | – | – | – | – |
| CC(C)C[C@@H]1NC(=O)[C@H](CCCCN)NC(=O)CNC(=O)[C@H]2CCCN2C(=O)[C@H](CCCCN)NC(=O)[C@H](CC(C)C)NC(=O)[C@H](CCCCN)NC(=O)[C@@H]2CC/C=C\CCC[C@H](NC(=O)[C@H](CCCCN)NC1=O)C(=O)N[C@@H](CCCCN)C(=O)N[C@H](C(=O)O)CC/C=C/CCC[C@H](N)C(=O)N[C@@H](CCCCN)C(=O)N2 | inactive | – | – | – | – | – | Non-Toxic | – | – | inactive | inactive | 2 | 2 | 2 | Active | Active | Unstable | – |
| CC(C)C[C@H](NC(=O)[C@H](CCCCN)NC(=O)[C@@H]1CC/C=C/CC[C@H](NC(=O)[C@H](CCCCN)NC(=O)[C@@H](N)CC(C)C)C(=O)N[C@@H](CCCCN)C(=O)N[C@@H](CC(C)C)C(=O)N[C@@H](CCCCN)C(=O)N2CCCC2C(=O)NCC(=O)N[C@@H](CCCCN)C(=O)N[C@@H](CC(C)C)C(=O)N[C@@H](CCCCN)C(=O)N1)C(=O)O (single isomer, unassigned) | inactive | 8 (≈ 12.7 µg/mL) | 8 (≈ 12.7 µg/mL) | Active | Active | – | Non-Toxic | >=2 | – | – | – | – | – | – | – | – | – | – |
| CC(C)C[C@H](NC(=O)[C@H](CCCCN)NC(=O)[C@H](CC(C)C)NC(=O)[C@H](CCCCN)NC(=O)[C@@H]1CCC/C=C/CC[C@H](NC(=O)[C@H](CCCCN)NC(=O)[C@H](CC(C)C)NC(=O)[C@H](CCCCN)NC(=O)[C@@H](N)CC(C)C)C(=O)N[C@@H](CCCCN)C(=O)N2CCC[C@@H]2C(=O)NCC(=O)N[C@@H](CCCCN)C(=O)N1)C(=O)O | inactive | – | – | – | – | – | Non-Toxic | >=2 | < 10 | – | – | – | – | – | – | – | – | – |
| CC(C)C[C@H](NC(=O)[C@H](CCCCN)NC(=O)[C@H](CC(C)C)NC(=O)[C@H](CCCCN)NC(=O)[C@@H]1CC/C=C/CC[C@H](NC(=O)[C@H](CCCCN)NC(=O)[C@H](CC(C)C)NC(=O)[C@H](CCCCN)NC(=O)[C@@H](N)CC(C)C)C(=O)N[C@@H](CCCCN)C(=O)N2CCC[C@@H]2C(=O)NCC(=O)N[C@@H](CCCCN)C(=O)N1)C(=O)O | inactive | 8 (≈ 12.7 µg/mL) | 8 (≈ 12.7 µg/mL) | Active | Active | – | Non-Toxic | – | – | – | – | – | – | – | Active | Active | – | > 40 |
